Bioassay records deposited in PubChem by several laboratories.
SR-BI DiI-HDL act: activators of SR-BI mediated DiI-HDL uptake, primary screen, ldlA[mSR-BI] CHO cells, DiI fluorescence; 320,000 tested, 0.096% active; activation, % at 12.5 µM; 3 h; 100 = double the neutral-control signal;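 active = mean replicate activation of at least 60% and every replicate at or above 60%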
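Test system: SR-BI-overexpressing, LDLR-lacking CHO cells; Also added: labelled HDL, 10 µg/mL; Measured by: bottom-read cell fluorescence after medium removal, ex 550/em 595 nm; Timing: 3 h uptake period with compound, 37 °C; Buffer or medium: F12, 0.5% BSA, 25 mM HEPES; Doses: single compound concentration, delivered by pin transfer.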
AHR act: AHR activators, primary screen, cell-based, luminescence, luciferase reporter, human. Aryl hydrocarbon receptor (Homo sapiens), P35869. AHR-responsive luciferase reporter cells. activation, % at 5 µM. 320,000 tested, 2.5% active. AID 2796, 2010; in the data active = activation above about 47%
Target sequence (P35869 whole entry, looked up): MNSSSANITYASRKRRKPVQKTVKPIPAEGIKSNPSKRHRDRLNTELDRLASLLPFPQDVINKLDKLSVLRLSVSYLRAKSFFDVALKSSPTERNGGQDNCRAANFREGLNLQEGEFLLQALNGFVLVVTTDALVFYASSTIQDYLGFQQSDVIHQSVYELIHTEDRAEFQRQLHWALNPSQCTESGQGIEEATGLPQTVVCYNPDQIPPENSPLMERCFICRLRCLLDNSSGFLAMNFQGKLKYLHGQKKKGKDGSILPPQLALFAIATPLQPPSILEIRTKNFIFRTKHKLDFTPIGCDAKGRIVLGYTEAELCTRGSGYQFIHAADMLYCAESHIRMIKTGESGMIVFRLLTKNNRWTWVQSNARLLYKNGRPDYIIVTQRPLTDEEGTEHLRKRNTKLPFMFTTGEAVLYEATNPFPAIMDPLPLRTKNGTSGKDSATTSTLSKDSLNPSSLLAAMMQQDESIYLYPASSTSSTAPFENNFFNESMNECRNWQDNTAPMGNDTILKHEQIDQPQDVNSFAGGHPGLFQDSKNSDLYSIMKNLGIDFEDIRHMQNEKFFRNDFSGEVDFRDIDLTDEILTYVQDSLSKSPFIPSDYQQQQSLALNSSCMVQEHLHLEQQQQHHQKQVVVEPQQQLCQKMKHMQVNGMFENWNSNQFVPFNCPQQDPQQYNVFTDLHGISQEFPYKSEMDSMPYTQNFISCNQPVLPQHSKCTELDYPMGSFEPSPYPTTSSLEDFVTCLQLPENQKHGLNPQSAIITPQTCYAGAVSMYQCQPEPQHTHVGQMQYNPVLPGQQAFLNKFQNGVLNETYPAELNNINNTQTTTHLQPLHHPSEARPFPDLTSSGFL
SR-BI DiI inh: inhibitors of SR-BI mediated HDL lipid uptake, primary screen, ldlA[mSR-BI] cells, fluorescence, single point; Scavenger receptor class B member 1 (Mus musculus), Q61009; ldlA[mSR-BI] CHO cells, DiI-HDL uptake fluorescence, 3 h; inhibition, % at 12.5 µM; 320,000 tested, 0.96% active; AID 488896, 2010;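 active = mean replicate inhibition of at least 70% and a set share of replicates each scoring 70 or more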
GAA850 FXN act: FXN promoter activators, primary screen, cell-based, luciferase luminescence, HEK293 lucGAA850 | HEK293 lucGAA850 FXN promoter luciferase reporter, 24 h; percent of 10 µM SAHA response | activation, % at 6 µM | 360,000 tested, 0.56% active;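 active = activation above the average of all compounds screened plus 3 SD, cutoff fixed separately per campaign, cut at about 7.5% in these data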
HIF activator: HIF pathway transcriptional activators, primary screen, cell-based, U2OS HRE-luciferase, luminescence | activation, % at 7.5 µM (by protocol) | AID 1910, 2009 | 300,000 tested, 0.32% active | U2OS HRE-luciferase reporter; normalized: DMSO 0%, desferrioxamine 100%;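 active = mean activation of at least 10% of the iron chelator positive control signal, with at least half of replicates also reaching 10%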
ABCB6 inh 2: ABCB6 transporter inhibitors, primary screen, K562-ABCB6 cells, flow cytometry, MLPCN library; K562-ABCB6 porphyrin accumulation, 1 h; hits give low values; 360,000 tested, 0.19% active; ATP-binding cassette sub-family B member 6 (Homo sapiens), Q9NP58; fluorescence ratio to DMSO, % at 10 µM;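 active = fluorescence ratio to DMSO below 75%, the collection mean minus 3 SD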;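 note: signal is porphyrin accumulated inside mitochondria; lower ratio means ABCB6 inhibition with less porphyrin fluorescence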
GAA30 counter: GAA30 FXN promoter activators, confirmation, counter-screen for GAA850 frataxin promoter activator project, cell-based, luminescence, HEK293, lucGAA30, triplicate; shares compounds with GAA850 FXN act; HEK293 lucGAA30 FXN promoter luciferase, 24 h; DMSO = 0%, 5 µM ipriflavone = 100%; activation, % at 6 µM; 1,900 tested, 66% active; AID 588350, 2011;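 active = mean activation above the mean of solvent-only control wells plus 3 SD, cut at about 22% in these data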;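 note: counterscreen of GAA850 promoter hits where activity marks nonselective or luminescence artifacts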
GAA850 confirm: FXN GAA850 promoter activators in reporter cells, confirmation, cell-based, luminescence, HEK293 lucGAA850, triplicate; activation, % at 6 µM; 1,900 tested, 86% active; AID 588351, 2011; shares compounds with GAA850 FXN act; HEK293 lucGAA850 FXN promoter luciferase reporter, 24 h; 100% = activation by SAHA;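 active = mean activation above a set limit taken from the primary screen, cut at about 8% in these data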
Hits are given with their value. In the library only some 3.9% were active in any assay of this set; here they are far more common.

CCOC(=O)/C(=N\Nc1ccc(OC)cc1)c1csc(Nc2ccccc2)n1 was read as SR-BI DiI-HDL act inactive, AHR act inactive, SR-BI DiI inh 99, GAA850 FXN act 11, HIF activator inactive, ABCB6 inh 2 inactive, GAA30 counter 38 and GAA850 confirm 25.
`COc1cc2c(cc1OC)-c1cc(NC3CCCCCCC3)nc(=O)n1CC2` gave SR-BI DiI-HDL act inactive, AHR act inactive, SR-BI DiI inh inactive, GAA850 FXN act 8.1, HIF activator inactive, GAA30 counter inactive and GAA850 confirm 13.
CN[C@H]1C[C@H]2c3[nH]c4ccc(-c5ccc(OC)cc5)cc4c3CCN2C(=O)[C@H]1[C@H](C)O was read as GAA850 FXN act inactive and ABCB6 inh 2 inactive.
`CCOC(=O)C1(Cc2cccc(F)c2)CCN(C2CCOCC2)CC1` gave SR-BI DiI-HDL act inactive, AHR act inactive, SR-BI DiI inh inactive, GAA850 FXN act inactive, HIF activator inactive and ABCB6 inh 2 inactive.
`CCN(CC)c1ccc(/C=N/NC(=O)CN2CCCc3ccccc32)cc1` gave SR-BI DiI-HDL act inactive, AHR act inactive, SR-BI DiI inh inactive, GAA850 FXN act inactive, HIF activator inactive and ABCB6 inh 2 inactive.
Screening Nc1nc(N)nc(-c2cc([N+](=O)[O-])ccc2O)n1 returned SR-BI DiI-HDL act inactive, AHR act inactive, SR-BI DiI inh inactive, GAA850 FXN act 17, ABCB6 inh 2 inactive, GAA30 counter 69 and GAA850 confirm 51.
For O=C(Cn1c(CO)nc2ccccc21)NCc1ccc2c(c1)OCO2 the results were AHR act inactive, GAA850 FXN act inactive, HIF activator inactive and ABCB6 inh 2 inactive.
Screening CC(C)NC(=O)CN1CCN(Cc2nc(-c3cccs3)no2)CC1 returned SR-BI DiI-HDL act inactive, AHR act inactive, SR-BI DiI inh inactive, GAA850 FXN act inactive, HIF activator inactive and ABCB6 inh 2 inactive.
Nc1cc(S(=O)(=O)N2CCOCC2)ccc1Oc1ccc(F)cc1 was read as AHR act inactive, GAA850 FXN act inactive, HIF activator inactive and ABCB6 inh 2 inactive.
Screening C=COCCNC(=S)Nc1cccc(Cl)c1 returned SR-BI DiI-HDL act inactive, AHR act inactive, SR-BI DiI inh inactive, GAA850 FXN act inactive, HIF activator inactive and ABCB6 inh 2 inactive.
For Cc1ccc(C(=O)Nc2ncc(Cc3ccc(SC(F)F)cc3)s2)cc1 the results were SR-BI DiI-HDL act inactive, AHR act inactive, SR-BI DiI inh inactive, GAA850 FXN act 7.6, HIF activator inactive, ABCB6 inh 2 inactive, GAA30 counter inactive and GAA850 confirm 37.0.
`COc1cc(/C=N/Nc2nc3ccccc3s2)ccc1OC(=O)c1ccccc1F` gave SR-BI DiI-HDL act inactive, AHR act 78.3, SR-BI DiI inh inactive, GAA850 FXN act 9.3, HIF activator inactive, ABCB6 inh 2 inactive, GAA30 counter 118.4 and GAA850 confirm 40.9.
